Measured values published in ChEMBL document CHEMBL4765240, “Design, Synthesis, and Immunological Evaluation of a Multicomponent Construct Based on a Glycotripeptoid Core Comprising B and T Cell Epitopes and a Toll-like Receptor 7 Agonist That Elicits Potent Immune Responses” (J Med Chem, 2018).
Activity calls are given as the source filed them. The rule behind the calls is not given here. Numbered stars: 1 amine (or outer) side, 2 acyl side, 3 side chain; on linkers, the order of the positions; unused ones are H or OH. Square brackets hold non-standard residues; d marks the D form. Peptide text beside a SMILES is read from it. * marks the point of attachment. X4 = O=C(CCN(CCCO[C@H]1O[C@H](CO)[C@@H](O)[C@H](O)[C@@H]1O)[*:1])[*:2]; X3 = COCCOc1nc(N)c2[nH]c(=O)n(Cc3ccc(C(=O)*)cc3)c2n1; X2 = O=C(CCCCCn1cc(CN[*:1])nn1)[*:2]; Ahx = NCCCCCC(=O)O

Assays:
[1] = organism: Mus musculus; assay: Adjuvanted-antitumor vaccine activity in C57BL/6 mouse assessed as induction of OT2-T cell mediated IFNgamma production in lymph node at 11.7 nmol, ID incubated for 5 days by anti-IFNgamma staining based flow cytometry; format: functional, organism-based; conditions: time 5.0 day
Method in brief: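 Lymph node cells taken at day 5, 5 × 10⁵ per well, restimulated 2 h at 37 °C with 50 μg/mL OVA 323−339 plus GolgiPlug. Fixed, permeabilized, stained with anti-CD4, anti-CD3 and anti-IFNγ; flow cytometry.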

[2] = organism: Mus musculus; assay: Immuno-adjuvant activity in immunized-C57BL/6 mouse assessed as antibody recognition in sera against 21 at 11 .7 nmol, ID at day 1 and day 20 and measured post second dose on day 27; format: functional, organism-based
Method in brief: (§1)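 C57BL/6 mice, n = 3 per group, received 11.7 nmol intradermally on days 1 and 20, and sera were taken on day 27. ELISA plates were coated at 1 μg/mL with the peptoid or the biotinylated Tn3G7K, the latter on streptavidin plates for 1 h at 37 °C. Serially diluted sera were detected with anti-mouse IgG-HRP and OPD, read at 492 nm. Log10 titer is the dilution giving twice the absorbance of 1/100 naive serum.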

[3] = organism: Mus musculus; assay: Adjuvanted-antitumor vaccine activity in C57BL/6 mouse assessed as induction of OT2-T cell mediated IFNgamma production in splenocytes at 11.7 nmol, ID followed by stimulation with OVA(323 to 339) peptide after 48 hrs by ELISA; format: functional, organism-based
Method in brief: (§2)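 OT-II CD4⁺ T cells (2 × 10⁵) transferred into C57BL/6 mice (n = 3 per group), then 11.7 nmol per mouse given intradermally. Splenocytes harvested at day 5, cultured at 5 × 10⁵ per well with or without OVA 323−339 (1 μg/mL) at 37 °C for 48 h. IFN-γ and IL-5 measured in supernatants by ELISA.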

[4] = organism: Mus musculus; assay: Adjuvanted-antitumor vaccine activity in C57BL/6 mouse assessed as induction of OT2-T cell mediated IL-5 production in splenocytes at 11.7 nmol, ID followed by stimulation with OVA(323 to 339) peptide incubated for 48 hrs by ELISA; format: functional, organism-based; method in brief: as §2
[5] = organism: Mus musculus; assay: Immuno-adjuvant activity in immunized-C57BL/6 mouse assessed as antibody recognition in sera against Tn3G7K at 11 .7 nmol, ID at day 1 and day 20 and measured post second dose on day 27; format: functional, organism-based; method in brief: as §1
[6] = tested on: Bone marrow cell; assay: Adjuvanted-antitumor vaccine activity in C57BL/6 mouse bone marrow derived cells assessed as induction of IL-12 production at 10^-4 to 10^1 ug/ml incubated for 48 hrs by ELISA; format: functional, cell-based; conditions: dose 0.0001-10 µg/ml
Method in brief: (§3)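 BMDCs from C57BL/6 bone marrow grown 6 days in 2-ME/10% FCS RPMI with GM-CSF-containing supernatant, about 60−70% CD11c⁺CD11b⁺. 10⁵ cells incubated at 37 °C for 48 h with increasing compound concentrations. IL-12p40 and IL-6 measured in supernatants by ELISA.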

[7] = organism: Mus musculus; assay: Immuno-adjuvant activity in immunized-C57BL/6 mouse assessed as antibody recognition in sera against 22 at 11 .7 nmol, ID at day 1 and day 20 and measured post second dose on day 27; format: functional, organism-based; method in brief: as §1
[8] = tested on: Bone marrow cell; assay: Adjuvanted-antitumor vaccine activity in C57BL/6 mouse bone marrow derived cells assessed as induction of T cell activation at 10^-4 to 10^1 ug/ml incubated for 3 days in presence of mouse OT2-derived CD4+ T cell by ELISA; conditions: dose 1.0 µg/ml, time 72.0 hrs
[9] = tested on: Bone marrow cell; assay: Adjuvanted-antitumor vaccine activity in C57BL/6 mouse bone marrow derived cells assessed as induction of IL-6 production at 10^-4 to 10^1 ug/ml incubated for 48 hrs by ELISA; format: functional, cell-based; conditions: dose 0.0001-10 µg/ml; method in brief: as §3
[10] = tested on: Mus musculus; assay: Adjuvanted-antitumor vaccine activity in C57BL/6 mouse assessed as fold increase in OT-2 T cells in spleen at 11.7 nmol, ID coadministered with OT2-derived CD4+ T cell after 5 days […]; format: functional; conditions: for fold change (FC): time 5 day
Method in brief: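 2 × 10⁵ OT-II CD4⁺ T cells (from OT-II Rag2 TCR-transgenic knockout mice) transferred into C57BL/6 mice (6−10 weeks, n = 3 per group), then intradermal immunization with 11.7 nmol per mouse. Spleen collected after 5 days; OT-II cells counted by flow cytometry with anti-CD4, anti-Vα2 and anti-Vβ5.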

[11] = organism: Mus musculus; assay: Immuno-adjuvant activity in C57BL/6 mouse assessed as antibody response to OVA peptide by measuring serum IgG levels at 11 .7 nmol, ID at day 0 and day 21 and measured post second dose; format: functional, organism-based; conditions: time 21.0 day
[12] = organism: Mus musculus; assay: Immuno-adjuvant activity in C57BL/6 mouse assessed as antibody response to Tn3G7K by measuring serum IgG levels at 11 .7 nmol, ID at day 0 and day 21 and measured post second dose; format: functional, organism-based; conditions: time 21.0 day
Method in brief: (§4)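 Female C57BL/6 mice, 6 weeks old, were immunized intradermally with 11.7 nmol on days 0 and 21, and sera were taken on day 28. IgG was measured by ELISA on plates coated at 1 μg/mL, with the biotinylated Tn peptide captured on streptavidin plates for 1 h at 37 °C. Serum dilution series were detected with anti-mouse IgG-HRP and OPD/H2O2, read at 492 nm. Titer is the log10 of the highest dilution giving twice the absorbance of naive serum at 1/100, reported as mean SD.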

[13] = organism: Mus musculus; assay: Adjuvanted-antitumor vaccine activity in C57BL/6 mouse assessed as induction of OT2-T cell mediated IFNgamma production in lymph node at 1 ug/ml, ID incubated for 5 days by anti-IFNgamma staining based flow cytometry; format: functional, organism-based; conditions: dose 1.0 µg/ml, time 5.0 day
[14] = tested on: CD4+ve Th; assay: Cytotoxicity against OT2 mouse CD4-positive T cells xenografted in C57BL/6 mouse assessed as reduction in cell viability in splenocytes by flow cytometry analysis; format: cell-based; conditions: in vivo
[15] = organism: Mus musculus; assay: Immuno-adjuvant activity in C57BL/6 mouse assessed as antibody response to (2R,8R,11S,14R,20R)-14-(2-amino-2-oxoethyl)-20-((2S,5R,8S,11R,14S,17R,20S,23R,26S)-5,14-bis((1H-imidazol-5-yl)methyl)-36-(4-(22-(4-((6-amino-2-(2-methoxyethoxy)-8-oxo-7H-purin-9(8H)-yl)methyl)phenyl)-3,7,11,15,22-pentaoxo-6-(3-((2S,3S,4S,5S,6R)-3,4,5-trihydroxy-6-(hydroxymethyl)tetrahydro-2H-pyran-2-yloxy)propyl)-10,14-bis(3-((2S,3S,4S,5S,6S)-3,4,5-trihydroxy-6-(hydroxymethyl)tetrahydro-2H-pyran-2-yloxy)propyl)-2,6,10,14,21-pentaazadocosyl)-1H-1,2,3-triazol-1-yl)-23-(3-amino-3-oxopropyl)-29-sec-butyl-26-(hydroxymethyl)-17-isopropyl-2,8,11,20-tetramethyl-4,7,10,13,16,19,22,25,28,31-decaoxo-3,6,9,12,15,18,21,24,27,30-decaazahexatriacontanamido)-17-sec-butyl-11-(2-carboxyethyl)-2-(3-guanidinopropyl)-8-methyl-4,7,10,13,16,19-hexaoxo-3,6,9,12,15,18-hexaazatricosane-1,23-dioic acid by measuring serum IgG levels at 11 .7 nmol, ID at day 0 and day 21 and measured post second dose; format: functional, organism-based; method in brief: as §4

Compound	Activity [1]	Activity [2]	Activity [3]	Activity [4]	Activity [5]	Activity [6]	Activity [7]	Activity [8]	Activity [9]	fold change (FC) [10]	Activity [11]	Activity [12]	Activity [13]	Activity [14]	Activity ([10]; time 5.0 day)	Activity [15]
CC[C@H](C)[C@H](NC(=O)CCCCCn1cc(CNC(=O)CCN(CCCO[C@H]2O[C@H](CO)[C@@H](O)[C@H](O)[C@@H]2O)C(=O)CCN(CCCO[C@H]2O[C@H](CO)[C@@H](O)[C@H](O)[C@@H]2O)C(=O)CCN(CCCO[C@H]2O[C@H](CO)[C@@H](O)[C@H](O)[C@@H]2O)C(=O)CCCCCNC(=O)c2ccc(Cn3c(=O)[nH]c4c(N)nc(OCCOC)nc43)cc2)nn1)C(=O)N[C@@H](CO)C(=O)N[C@@H](CCC(N)=O)C(=O)N[C@@H](C)C(=O)N[C@H](C(=O)N[C@@H](Cc1cnc[nH]1)C(=O)N[C@@H](C)C(=O)N[C@@H](C)C(=O)N[C@@H](Cc1cnc[nH]1)C(=O)N[C@@H](C)C(=O)N[C@@H](CCC(=O)O)C(=O)N[C@H](C(=O)N[C@@H](CC(N)=O)C(=O)N[C@@H](CCC(=O)O)C(=O)N[C@@H](C)C(=O)NCC(=O)N[C@@H](CCCNC(=N)N)C(=O)O)[C@@H](C)CC)C(C)C ({X3-Ahx}-[X4][X4][X4][X2]ISQAVHAAHAEINEAGR-OH)	Active	Active	Active	inactive	inactive	Active	Active	Active	Active	30	–	–	–	–	–	–
CC(=O)N[C@H]1[C@@H](OCCCNCCC(=O)N(CCCO[C@H]2O[C@H](CO)[C@H](O)[C@H](O)[C@H]2NC(C)=O)CCC(=O)N(CCCO[C@H]2O[C@H](CO)[C@H](O)[C@H](O)[C@H]2NC(C)=O)CCC(=O)OC(C)(C)C)O[C@H](CO)[C@H](O)[C@@H]1O	–	–	–	–	–	inactive	–	–	inactive	–	–	–	–	–	–	–
COCCOc1nc(N)c2[nH]c(=O)n(Cc3ccc(C(=O)O)cc3)c2n1	–	–	–	–	–	inactive	–	–	inactive	–	–	–	–	–	–	–
COCCOc1nc(N)c2[nH]c(=O)n(Cc3ccc(C(=O)NCCCCCC(=O)N(CCCO[C@H]4O[C@H](CO)[C@H](O)[C@H](O)[C@H]4NC(C)=O)CCC(=O)N(CCCO[C@H]4O[C@H](CO)[C@H](O)[C@H](O)[C@H]4NC(C)=O)CCC(=O)N(CCCO[C@H]4O[C@H](CO)[C@H](O)[C@H](O)[C@H]4NC(C)=O)CCC(=O)OC(C)(C)C)cc3)c2n1	–	–	–	–	–	Active	–	–	Active	–	inactive	inactive	inactive	–	–	–
CC[C@H](C)[C@H](N)C(=O)N[C@@H](CO)C(=O)N[C@@H](CCC(N)=O)C(=O)N[C@@H](C)C(=O)N[C@H](C(=O)N[C@@H](Cc1cnc[nH]1)C(=O)N[C@@H](C)C(=O)N[C@@H](C)C(=O)N[C@@H](Cc1cnc[nH]1)C(=O)N[C@@H](C)C(=O)N[C@@H](CCC(=O)O)C(=O)N[C@H](C(=O)N[C@@H](CC(N)=O)C(=O)N[C@@H](CCC(=O)O)C(=O)N[C@@H](C)C(=O)NCC(=O)N[C@@H](CCCNC(=N)N)C(=O)O)[C@@H](C)CC)C(C)C [ovalbumin peptide] (H-ISQAVHAAHAEINEAGR-OH)	–	–	–	–	–	–	–	–	–	–	–	–	inactive	Non-Toxic	inactive	–
CC[C@H](C)[C@H](NC(=O)CCCCCn1cc(CNC(=O)CCN(CCCO[C@H]2O[C@H](CO)[C@H](O)[C@H](O)[C@H]2NC(C)=O)C(=O)CCN(CCCO[C@H]2O[C@H](CO)[C@H](O)[C@H](O)[C@H]2NC(C)=O)C(=O)CCN(CCCO[C@H]2O[C@H](CO)[C@H](O)[C@H](O)[C@H]2NC(C)=O)C(=O)CCCCCNC(=O)c2ccc(Cn3c(=O)[nH]c4c(N)nc(OCCOC)nc43)cc2)nn1)C(=O)N[C@@H](CO)C(=O)N[C@@H](CCC(N)=O)C(=O)N[C@@H](C)C(=O)N[C@H](C(=O)N[C@@H](Cc1cnc[nH]1)C(=O)N[C@@H](C)C(=O)N[C@@H](C)C(=O)N[C@@H](Cc1cnc[nH]1)C(=O)N[C@@H](C)C(=O)N[C@@H](CCC(=O)O)C(=O)N[C@H](C(=O)N[C@@H](CC(N)=O)C(=O)N[C@@H](CCC(=O)O)C(=O)N[C@@H](C)C(=O)NCC(=O)N[C@@H](CCCNC(=N)N)C(=O)O)[C@@H](C)CC)C(C)C (HELM PEPTIDE1{[COCCOc1nc(N)c2[nH]c(=O)n(Cc3ccc(C(=O)NCCCCCC(=O)N(CCCO[C@H]4O[C@H](CO)[C@H](O)[C@H](O)[C@H]4NC(C)=O)CCC(=O)N(CCCO[C@H]4O[C@H](CO)[C@H](O)[C@H](O)[C@H]4NC(C)=O)CCC(=O)N(CCCO[C@H]4O[C@H](CO)[C@H](O)[C@H](O)[C@H]4NC(C)=O)CCC(=O)[*:2])cc3)c2n1].[O=C(CCCCCn1cc(CN[*:1])nn1)[*:2]].I.S.Q.A.V.H.A.A.H.A.E.I.N.E.A.G.R}$$$$V2.0)	Active	Active	Active	inactive	inactive	Active	Active	Active	Active	30	inactive	inactive	–	–	–	Active
